Results from the M2OR odorant receptor database.

Molecular target: T1, OR5M3 (Homo sapiens) (UniProt Q8NGP4)
T1 sequence (whole entry): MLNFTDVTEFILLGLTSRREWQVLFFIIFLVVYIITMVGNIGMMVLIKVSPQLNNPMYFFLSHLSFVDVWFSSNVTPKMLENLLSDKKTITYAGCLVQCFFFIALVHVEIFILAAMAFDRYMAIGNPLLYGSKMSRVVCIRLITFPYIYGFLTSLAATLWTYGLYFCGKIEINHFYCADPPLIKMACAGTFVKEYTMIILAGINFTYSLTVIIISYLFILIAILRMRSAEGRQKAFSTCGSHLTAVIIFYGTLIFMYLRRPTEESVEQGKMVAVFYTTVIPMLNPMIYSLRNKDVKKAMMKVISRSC
Conditions: stereoisomer not certain
How it was run: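 Values were gathered from published papers (main text and supplementary material), with extra details requested from the original authors when needed, and checked for typos and inconsistencies. Each receptor–molecule pair is called responsive (active) if the original authors judged the measured signal statistically different from baseline, and non-responsive (inactive) otherwise. Assay methods varied by source, often transient mammalian cell-line luciferase assays. Recorded details include cell line, G-protein, co-transfected protein and tags.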

Row | Compound | odorant receptor agonist call
1 | Cc1occc1S | inactive
2 | CCCCCCCCCC(=O)[O-].[H+] | inactive
3 | CCCCCCC=CC=O | inactive
4 | CCC=CCCC=CCO | inactive
5 | CCCCCCCC(=O)OCC | inactive
6 | CCCCCC=CC=CC=O | inactive
7 | Cc1ccc(O)cc1 | inactive
8 | CC(C)CCO | inactive
9 | CCCCC1CCC(=O)O1 (configuration not stated) | inactive
10 | CCOC(C)OCC | inactive
11 | C=C(C)c1ccc(C)cc1 | inactive
12 | CCOC(=O)c1ccccc1 | inactive
13 | CCCC(=O)OCC | inactive
14 | CCCCC(C)CCC(=O)O (configuration not stated) | inactive
15 | CCC(=O)O | inactive
16 | CC(=O)C1=NCCS1 | inactive

Row | Compound | odorant receptor agonist call
17 | C=C(C)C1CC=C(C)CC1 (configuration not stated) | inactive
18 | C=Cc1ccc(O)cc1 | inactive
19 | CCCCCCCC(=O)[O-].[H+] | inactive
20 | CCCc1ccc(O)c(OC)c1 | inactive
21 | CSCCCO | inactive
22 | CCOC(=O)C(C)CC (configuration not stated) | inactive
23 | CCC(C)c1nccnc1OC (configuration not stated) | inactive
24 | CCO | inactive
25 | COC1=C(C)OC(C)C1=O (configuration not stated) | inactive
26 | C=C1CCC2(C(C)C)CC12 (configuration not stated) | inactive
27 | CCCCCC1CCC(=O)O1 (configuration not stated) | inactive
28 | CCCCCc1ccccn1 | inactive
29 | CCCSSCCC | inactive
30 | CCOC(=O)C(C)C | inactive
31 | CC(C)(S)CCOC=O | inactive
32 | CCC=CCCC=CC=O | inactive
